The values that follow come from ChEMBL document CHEMBL1148429, “Penicillin-derived inhibitors that simultaneously target both metallo- and serine-beta-lactamases” (Bioorg Med Chem Lett, 2004).

The structures appear in SMILES notation. Values after ≈ are worked out from the molar mass of the structure shown. Bounds are passed on as bounds.

The target in one assay is Beta-lactamase L1 (Stenotrophomonas maltophilia, UniProt P52700). In words: Beta-Lactamase Inhibition of metallo-beta-lactamase representative class B (L1) enzyme. In outline: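 For the metallo enzyme, inhibitor and enzyme were preincubated for 4 min. Concentrated nitrocefin was then added to give the final assay volume, and IC50 was determined.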
Assay [1] deals with T1, Metallo-beta-lactamase type 2 (Bacillus cereus, UniProt P14488).
T1 sequence (P14488 whole entry): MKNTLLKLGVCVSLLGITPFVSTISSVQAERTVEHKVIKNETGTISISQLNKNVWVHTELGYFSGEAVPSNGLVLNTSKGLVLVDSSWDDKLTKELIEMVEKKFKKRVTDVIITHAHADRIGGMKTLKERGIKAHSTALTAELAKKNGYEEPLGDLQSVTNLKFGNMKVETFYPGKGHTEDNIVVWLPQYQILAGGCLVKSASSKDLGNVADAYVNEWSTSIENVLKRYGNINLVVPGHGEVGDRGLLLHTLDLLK
In words: Inhibition of class B (BCII) metallo-beta-lactamase representative enzyme. In outline:
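BCII metallo-β-lactamase assay: inhibitor and enzyme incubated together for 4 min in 970 µL, then concentrated nitrocefin added to 1 mL final volume. IC50 determined from nitrocefin hydrolysis.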

A further assay has as its system Staphylococcus aureus. In words: Antibacterial activity was determined against the Staphylococcus aureus ATCC 29213 in presence of Piperacillin. Type of assay: functional. In outline:
(§1)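 MIC of piperacillin against β-lactamase-producing strains, with the piperacillin concentration varied and the inhibitor held constant at […].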

Assay [2] addresses Beta-lactamase TEM (Escherichia coli) (UniProt P62593). In words: Beta-Lactamase inhibitory activity against representative class A (TEM-1) serine enzyme from Escherichia coli ATCC 35218 in presence of Piperacillin. A digest of the protocol:
as §1

Assay [3] has as its target Beta-lactamase (Escherichia coli K-12) (UniProt P00811).
Assay [4] concerns Pseudomonas aeruginosa. In words: Synergistic activity against VIM-7 beta lactamase produced by Pseudomonas aeruginosa in presence of Piperacillin and Tazobactam; R = Resistant.
For assay [5], the system named is Escherichia coli. The assay is described as follows: Synergic activity against IMP-1 beta lactamase produced by Escherichia coli in presence of Piperacillin and Tazobactam; S = susceptible. It counts as functional. A digest of the protocol:
(§2)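 Synergy with piperacillin against metallo-β-lactamase-producing strains (IMP-1; SPM-1, VIM-1 or VIM-7 carriers). The initial screen used […] at a 1:1 antibiotic:inhibitor ratio. Inhibitor was tested with tazobactam or DVR-II-183 added as a serine β-lactamase inhibitor, or without one.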

The subject of assay [6] is Pseudomonas aeruginosa. The assay is described as follows: Synergistic activity against SPM-1 beta lactamase produced by Pseudomonas aeruginosa in presence of Piperacillin and Tazobactam; R = Resistant.
For assay [7], the system named is Pseudomonas aeruginosa. The assay is described as follows: Synergistic activity against VIM-1 beta lactamase produced by Pseudomonas aeruginosa in presence of Piperacillin and Tazobactam; R = Resistant.
Assay [8] can be described thus: Synergic activity against IMP-1 beta lactamase produced by Escherichia coli was determined in presence of Piperacillin. It counts as functional.
Assay [9] is described as follows: Synergistic activity against SPM-1 beta lactamase produced by Pseudomonas aeruginosa in presence of Piperacillin.
Assay [10] has as its system Pseudomonas aeruginosa. In words: Synergistic activity against VIM-7 beta lactamase produced by Pseudomonas aeruginosa in presence of Piperacillin; R = Resistant.
The test system of assay [11] is Pseudomonas aeruginosa. The assay is described as follows: Synergistic activity against VIM-1 beta lactamase produced by Pseudomonas aeruginosa in presence of Piperacillin; R = Resistant.
The nature of assay [12]: Synergistic activity against VIM-7 beta lactamase produced by Escherichia coli in presence of Piperacillin. The following applies: Pseudomonas aeruginosa. It counts as functional, plasmodium aeruginosa.
A short description of assay [13]: Synergistic activity against VIM-1 beta lactamase produced by Pseudomonas aeruginosa in presence of Piperacillin.
The next assay deals with Beta-lactamase TEM (Escherichia coli, UniProt P62593). The assay is described as follows: Beta-Lactamase inhibitory activity against representative class A (TEM-1) serine enzyme. In outline:
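Serine β-lactamase assay: inhibitor preincubated with enzyme for 4 min in 100 µL, then an aliquot transferred into dilute nitrocefin substrate (1 mL final). IC50 is expressed as the inhibitor concentration in the 100 µL incubation, from multiple experiments.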

Assay [14] concerns Pseudomonas aeruginosa. In words: Synergistic activity against VIM-1 beta lactamase produced by Pseudomonas aeruginosa presence of piperacillin (1:1); R = Resistant.
Assay [15] has as its system Escherichia coli. In words: Synergic activity against IMP-1 beta lactamase produced by Escherichia coli in presence of piperacillin (1:1) and compound 5c; S = susceptible. Type of assay: functional. A digest of the protocol:
as §2

The test system of assay [16] is Pseudomonas aeruginosa. In words: Synergistic activity against SPM-1 beta lactamase produced by Pseudomonas aeruginosa in presence of piperacillin (1:1) and compound 5c; S = susceptible.
The test system of assay [17] is Pseudomonas aeruginosa. In words: Synergistic activity against SPM-1 beta lactamase produced by Pseudomonas aeruginosa in presence of piperacillin (1:1); R = Resistant.
Assay [18] relates to Pseudomonas aeruginosa. In words: Synergistic activity against VIM-7 beta lactamase produced by Pseudomonas aeruginosa presence of piperacillin (1:1); R = Resistant.
Assay [19] concerns Pseudomonas aeruginosa. The assay is described as follows: Synergistic activity against VIM-7 beta lactamase produced by Pseudomonas aeruginosa presence of piperacillin (1:1) and compound 5c; R = Resistant.
For assay [20], the system named is Escherichia coli. The assay is described as follows: Synergic activity against IMP-1 beta lactamase produced by Escherichia coli in presence of piperacillin (1:1); R = Resistant. Type of assay: functional.
Assay [21] relates to Pseudomonas aeruginosa. In words: Synergistic activity against VIM-1 beta lactamase produced by Pseudomonas aeruginosa presence of piperacillin (1:1) and compound 5c; S = susceptible.

Sequence of Beta-lactamase (Escherichia coli K-12) (P00811 whole entry): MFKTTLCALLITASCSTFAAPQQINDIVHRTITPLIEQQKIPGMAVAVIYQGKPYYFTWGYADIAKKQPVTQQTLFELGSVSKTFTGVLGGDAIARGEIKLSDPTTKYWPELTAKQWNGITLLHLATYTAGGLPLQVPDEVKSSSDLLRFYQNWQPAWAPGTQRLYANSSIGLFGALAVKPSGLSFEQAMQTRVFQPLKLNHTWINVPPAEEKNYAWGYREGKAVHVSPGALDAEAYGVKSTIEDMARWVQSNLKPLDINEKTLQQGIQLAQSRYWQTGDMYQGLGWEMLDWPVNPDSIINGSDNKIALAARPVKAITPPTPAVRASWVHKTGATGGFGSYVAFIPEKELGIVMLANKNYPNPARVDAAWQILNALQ
Sequence of Beta-lactamase TEM (Escherichia coli) (P62593 whole entry): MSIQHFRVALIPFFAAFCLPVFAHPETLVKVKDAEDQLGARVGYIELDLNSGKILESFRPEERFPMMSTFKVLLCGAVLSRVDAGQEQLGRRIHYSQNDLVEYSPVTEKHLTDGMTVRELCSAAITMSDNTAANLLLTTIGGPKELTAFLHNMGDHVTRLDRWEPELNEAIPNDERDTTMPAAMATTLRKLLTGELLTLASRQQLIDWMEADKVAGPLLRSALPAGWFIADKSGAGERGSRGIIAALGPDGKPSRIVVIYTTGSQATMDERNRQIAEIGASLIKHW
Sequence of Beta-lactamase TEM (P62593 whole entry): as above
Sequence of Beta-lactamase L1 (P52700 whole entry): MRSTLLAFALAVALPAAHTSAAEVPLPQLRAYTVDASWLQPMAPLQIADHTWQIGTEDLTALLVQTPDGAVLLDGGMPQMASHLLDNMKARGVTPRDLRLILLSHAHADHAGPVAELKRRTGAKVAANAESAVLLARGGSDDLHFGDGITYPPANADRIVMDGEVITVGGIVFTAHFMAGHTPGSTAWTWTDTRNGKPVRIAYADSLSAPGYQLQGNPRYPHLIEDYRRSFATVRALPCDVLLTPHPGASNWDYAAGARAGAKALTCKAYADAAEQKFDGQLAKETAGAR

For the compound `O=C(O)c1cccc(C(=O)O)n1` [DIPICOLINIC ACID], the IC50 (in general, the concentration that inhibits the measured activity by half) came out at 7.8 µM against Beta-lactamase L1 and 21.8 µM in assay [1].

Regarding `CC1(C)[C@H](C(=O)O)N2C(=O)[C@@H](CO)[C@H]2S1(=O)=O`, the IC50 against Beta-lactamase L1 is 72.3 µM; in assay [1] it was greater than 200 µM. Also, the MIC with Staphylococcus aureus turned out to be 1 µg/mL; in assay [2], 1 µg/mL; in assay [3], 0.125 µg/mL (≈ 0.475 µM).

`CC1(C)[C@H](C(=O)O)N2C(=O)[C@H](CO)[C@H]2S1(=O)=O`: the IC50 (on Beta-lactamase L1; in assay [1]) was greater than 200 µM in each case. The MIC in the assay with Staphylococcus aureus turned out to be 2 µg/mL; in assay [2], 8 µg/mL; in assay [3] it was 0.25 µg/mL (≈ 0.95 µM).

As to `CC1(C)S[C@@H]2[C@@H](CS)C(=O)N2[C@H]1C(=O)O`, the Activity result in the assay on Pseudomonas aeruginosa [4] is “Resistant”; with Escherichia coli [5], “Susceptible”; with Pseudomonas aeruginosa [6], “Resistant”; in the assay with Pseudomonas aeruginosa [7], “Resistant”. In addition, the IC50 against Beta-lactamase L1 stood at 10.9 µM; in assay [1], 1.7 µM. For the same compound, the MIC in the assay with Staphylococcus aureus was 4 µg/mL; in [2], greater than 128 µg/mL; in assay [3] it was 2 µg/mL (≈ 8.09 µM).

With `C[C@]1(Cn2ccnn2)[C@H](C(=O)[O-])N2C(=O)C[C@H]2S1(=O)=O.[Na+]` [TAZOBACTAM SODIUM], the MIC was greater than 128 µg/mL in assay [8]; 1 µg/mL in the assay on Staphylococcus aureus; greater than 128 µg/mL in assay [9]; greater than 128 µg/mL in assay [12]; 1 µg/mL in assay [2]; greater than 128 µg/mL in assay [13]. In assay [3], this compound yielded an MIC of 0.5 µg/mL. In addition, the IC50 (at Beta-lactamase L1; in assay [1]) was greater than 200 µM in each case. The Activity entry in the assay with Pseudomonas aeruginosa [10] and in the assay on Pseudomonas aeruginosa [11] was “Resistant” in each case.

Consider `CC1(C)[C@H](C(=O)O)N2C(=O)[C@H](CS)[C@H]2S1(=O)=O`, for which the Activity result in the assay with Pseudomonas aeruginosa [4] is “Resistant”; with Escherichia coli [5] it was “Susceptible”; in the assay with Pseudomonas aeruginosa [6], “Resistant”; with Pseudomonas aeruginosa [7], “Resistant”. Further, the results for the IC50 (on Beta-lactamase L1; in assay [1]) were 0.3 µM and 12 µM, respectively. The MIC stood at 4 µg/mL in the assay with Staphylococcus aureus, 32 µg/mL in assay [2] and 0.5 µg/mL (≈ 1.79 µM) in [3].

With `CC1(C)S[C@@H]2[C@H](CO)C(=O)N2[C@H]1C(=O)O`, the results for the concentration for half-maximal inhibition (IC50) (against Beta-lactamase L1; in assay [1]; against Beta-lactamase TEM) were greater than 200 µM, greater than 200 µM and 752 µM, respectively. The MIC in the assay on Staphylococcus aureus was 4 µg/mL; in assay [2], greater than 128 µg/mL; in [3], 4 µg/mL (≈ 17.3 µM).

For `C[C@@]1(COC(=O)Cc2ccc(O)c(O)c2)S[C@@H]2/C(=C\c3ccccn3)C(=O)N2[C@H]1C(=O)O`, the Activity entry in the assay with Pseudomonas aeruginosa [14] was “Resistant”; with Escherichia coli [15], “Susceptible”; in the assay on Pseudomonas aeruginosa [16], “Susceptible”; in the assay on Pseudomonas aeruginosa [17], “Resistant”; with Pseudomonas aeruginosa [18] it was “Resistant”; in the assay on Pseudomonas aeruginosa [19] it was “Resistant”. Further, the Activity entry is reported as “Resistant” in the assay with Escherichia coli [20] and “Susceptible” with Pseudomonas aeruginosa [21].

For `CC1(C)S[C@@H]2[C@@H](CO)C(=O)N2[C@H]1C(=O)O`, the IC50 against Beta-lactamase L1 was greater than 200 µM; in [1], greater than 200 µM; at Beta-lactamase TEM, 275 µM. The MIC with Staphylococcus aureus is 8 µg/mL; in [2], greater than 128 µg/mL; in assay [3], 4 µg/mL (≈ 17.3 µM).

As to `CC1(C)S[C@@H]2[C@@H](S)C(=O)N2[C@H]1C(=O)O`, the IC50 against Beta-lactamase L1 was 36.9 µM; in assay [1] it was 17.2 µM; against Beta-lactamase TEM it was 988 µM. Moreover, the MIC in the assay on Staphylococcus aureus was 8 µg/mL; in assay [2], greater than 128 µg/mL; in assay [3], 2 µg/mL (≈ 8.57 µM).

In the case of `CC1(C)[C@H](C(=O)O)N2C(=O)[C@H](S)[C@H]2S1(=O)=O`, the IC50 was 7.6 µM against Beta-lactamase L1, 106 µM in assay [1] and 69.2 µM against Beta-lactamase TEM. The figures for the MIC (in the assay on Staphylococcus aureus; in [2]; in assay [3]) were 8 µg/mL, greater than 128 µg/mL and 2 µg/mL (≈ 7.54 µM), respectively.

As to `CC1(C)S[C@@H]2[C@H](CS)C(=O)N2[C@H]1C(=O)O`, the Activity entry in the assay on Pseudomonas aeruginosa [4] is “Resistant”; in the assay on Escherichia coli [5], “Susceptible”; with Pseudomonas aeruginosa [6], “Resistant”; in the assay with Pseudomonas aeruginosa [7] it was “Resistant”. The results for the IC50 (against Beta-lactamase L1; in assay [1]; at Beta-lactamase TEM) were 32.1 µM, 2.9 µM and 601 µM, respectively. Besides, the MIC in the assay on Staphylococcus aureus is 2 µg/mL; in assay [2], greater than 128 µg/mL; in assay [3] it was 2 µg/mL (≈ 8.09 µM).

As to `CC1(C)S[C@@H]2[C@H](S)C(=O)N2[C@H]1C(=O)O`, the IC50 against Beta-lactamase L1 is 41.4 µM; in assay [1], 17.8 µM; against Beta-lactamase TEM it was greater than 1000 µM. Besides, the figures for the MIC (in the assay with Staphylococcus aureus; in [2]; in assay [3]) were 8 µg/mL, greater than 128 µg/mL and 2 µg/mL (≈ 8.57 µM), respectively.
